# Measured values gathered from unrelated publications.
# Protocols differ between the studies behind these lines.
# Target: Interleukin-1 receptor-associated kinase 1 (IRAK1, Homo sapiens, UniProt P51617)
Structure (SMILES),read-out,mode,technique,concentration,endpoint,value
Cn1cc(-c2cc(F)cc(N3CCn4c(cc5c4CCCC5)C3=O)c2CO)cc(Nc2ccc(N3CCN(C4COC4)CC3)cn2)c1=O,enzyme activity,inhibitor,,0.1 µM,inhibition,2%
O=c1[nH]c2ccccc2n1C1CCN(Cc2ccc(-c3[nH]c4cc5ncnc5cc4nc3-c3ccccc3)cc2)CC1,cell-free assay,,,0.5 µM,remaining signal,109%
C#Cc1n[nH]c2c(-c3cn(C(C)c4ccccn4)c(=O)[nH]c3=O)cc(F)cc12 (stereo not drawn),enzyme activity,inhibitor,,1 µM,inhibition,11.6%
COc1ncccc1-c1cnn2ccc(N3CCN(C(=O)OC(C)C)CC3)nc12,binding,,competition with immobilised ligand,1 µM,remaining binding,80%
Nc1ncc(-c2nc(N3CCOCC3)nc(N3CCOCC3)n2)c(C(F)F)n1,binding,,competition with immobilised ligand,10 µM,remaining binding,50%
N#CC1(c2ccccn2)CCN(Cc2cc(C(=O)O)c(=O)n3ccccc23)CC1,cell-free assay,,competition with immobilised ligand,1 µM,remaining binding,77%
COc1cc(Nc2ncc(F)c(Nc3ccc4c(n3)NC(=O)C(C)(C)O4)n2)cc(OC)c1OC,binding,,,10 µM,inhibition,100%
Cn1cc(-c2cccc(N3CCc4c(sc5c4CC(C)(C)C5)C3=O)c2CO)cc(Nc2ccncn2)c1=O,enzyme activity,inhibitor,,1 µM,inhibition,-4%
CC(C)(C)c1cc(C=C(C#N)C#N)cc(Br)c1O,enzyme activity,inhibitor,,0.5 µM,remaining activity,105%
C#Cc1n[nH]c2c(-c3cn([C@@H](C)c4ccccc4)c(=O)[nH]c3=O)cc(F)cc12,enzyme activity,inhibitor,,0.1 µM,inhibition,-7%
Cn1cncc1[C@](O)(COc1ccc(C#N)cc1-c1ccc(OC(F)(F)F)cc1)c1ccc(C#N)cc1,cell-free assay,,competition with immobilised ligand,1 µM,remaining binding,83%
Cc1nn(C)cc1-c1nc2c(N3CCN(Cc4ccc(Cl)cc4)CC3)c(Cl)cnc2[nH]1,binding,,competition with immobilised ligand,1 µM,remaining binding,56%
